# Data taken from ChEMBL document CHEMBL1124235, “3-Phenoxypyridine 1-oxides as anticonvulsant agents” (1988).
# Active and inactive are the calls of the source. No cut-off for these calls is given here.
# Key:
# Mus musculus [1] = experiment: Dose required to protect Mice against tonic extension produced by maximal electroshock (MES) at 30 min post administration; format: functional; settings: 0.5 h, read-out: MED
# Procedure, shortened: (§1)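 Male Swiss-Webster mice (25–32 g), with food and water before testing, were dosed ip, the compound being in water or suspended in 0.29% Methocel. Doses were counted as free base, at levels of 10, 30, 100, 300 or >300 mg/kg, with n = 5. At 30 min, 90 mA, 1 ms monophasic pulses at 100 Hz were given through ear clips for 0.2 s. Value is the lowest dose protecting ≥2 mice from tonic hind-limb extension.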
# Mus musculus [2] = experiment: Dose at which mouse exhibited ataxia using the inverted screen procedure at 30 min post administration; format: functional
# Procedure, shortened: (§2)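 Mice (n = 5 per dose) were scored 30 min after dosing at levels of 10, 30, 100, 300 or >300 mg/kg. They were placed on an inverted wire-mesh square, and impaired mice fall off.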
# Mus musculus [3] = experiment: Number of mice falling from an inverted wire mesh during a 1-min test period 20 min after ip administration at a dose of 100 mg/Kg in ataxia (inverted screen test); - denotes 'no animals fell'; format: functional, organism-based
# Procedure, shortened: (§3)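 Mice were dosed ip and placed on an inverted wire mesh 20 min after injection, for a 1-min test. The number of mice that fell per dose group was counted, and a dash means none fell.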
# Mus musculus [4] = experiment: Increase in spontaneous locomotion activity after intraperitoneal administration in mice at a dose of 30 mg/Kg; format: functional
# Procedure, shortened: (§4)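 After ip injection, spontaneous locomotor activity was recorded automatically over a 1-h period beginning 20 min after dosing, with nine or more mice per dose group. Values are percent change from saline-treated mice.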
# Mus musculus [5] = experiment: Number of mice falling from an inverted wire mesh during a 1-min test period 20 min after ip administration at a dose of 30 mg/Kg in ataxia (inverted screen test); 1/9; format: functional; procedure, shortened: as §3
# Mus musculus [6] = experiment: Increase in spontaneous locomotion activity after intraperitoneal administration in mice at a dose of 10 mg/Kg; format: functional; procedure, shortened: as §4
# Mus musculus [7] = experiment: Increase in spontaneous locomotion activity after intraperitoneal administration in mice at a dose of 100 mg/Kg; format: functional; procedure, shortened: as §4
# Mus musculus [8] = experiment: Number of mice falling from an inverted wire mesh during a 1-min test period 20 min after ip administration at a dose of 10 mg/Kg in ataxia (inverted screen test ); - denotes 'no animals fell'; format: functional, organism-based; procedure, shortened: as §3
# Rattus norvegicus [9] = experiment: Ataxia produced by […] in rat by po administration at 1 hr post dosing; format: functional
# Procedure, shortened: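 Rats were dosed orally and checked 1.0 h afterwards. Ataxia was judged by visual (subjective) observation, not by rotarod. ED50 was calculated by probit analysis of quantal data from four dose groups of eight rats each, with 95% confidence intervals.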
# Mus musculus [10] = experiment: Increase in spontaneous locomotion activity after intraperitoneal administration in mice at a dose of 5 mg/Kg; format: functional; procedure, shortened: as §4
# Mus musculus [11] = experiment: Number of mice falling from an inverted wire mesh during a 1-min test period 20 min after ip administration at a dose of 60 mg/Kg in ataxia (inverted screen test); 6/12; format: functional; procedure, shortened: as §3
# Mus musculus [12] = experiment: Increase in spontaneous locomotion activity after intraperitoneal administration in mice at a dose of 40 mg/kg; format: functional; procedure, shortened: as §4
# Mus musculus [13] = experiment: Number of mice falling from an inverted wire mesh during a 1-min test period 20 min after ip administration at a dose of 10 mg/Kg in ataxia (inverted screen test); - denotes 'no animals fell'; format: functional, organism-based; procedure, shortened: as §3
# Mus musculus [14] = experiment: Increase in spontaneous locomotion activity after intraperitoneal administration in mice at a dose of 20 mg/Kg; format: functional; procedure, shortened: as §4
# Mus musculus [15] = experiment: Number of mice falling from an inverted wire mesh during a 1-min test period 20 min after ip administration at a dose of 20 mg/Kg in ataxia (inverted screen test); 1/12; format: functional; procedure, shortened: as §3
# Mus musculus [16] = experiment: Anticonvulsant activity by maximal electroshock test(MES) in mouse by ip administration at 0.5 hr postdosing
# Rattus norvegicus [17] = experiment: Anticonvulsant activity by maximal electroshock test(MES) in rat by po administration at 1 hr postdosing; format: functional
# Mus musculus [18] = experiment: Number of mice falling from an inverted wire mesh during a 1-min test period 20 min after ip administration at a dose of 40 mg/Kg in ataxia (inverted screen test); 1/12; format: functional; procedure, shortened: as §3
# Mus musculus [19] = experiment: Ataxia produced by rotarod ataxia test (ROT) in mouse by po administration at 0.5 hr post dosing
# Mus musculus [20] = experiment: Ataxia produced by rotarod ataxia test (ROT) in mouse by ip administration at 0.5 hr post dosing
# Mus musculus [21] = experiment: Increase in spontaneous locomotion activity after intraperitoneal administration in mice at a dose of 60 mg/kg; format: functional; procedure, shortened: as §4
# Mus musculus [22] = experiment: Anticonvulsant activity by maximal electroshock test(MES) in mouse by po administration at 0.5 hr postdosing
# Mus musculus [23] = experiment: Number of mice falling from an inverted wire mesh during a 1-min test period 20 min after ip administration at given dose in ataxia (inverted screen test) at 40 mg/kg; - denotes 'no animals fell'; format: functional, organism-based; set-up: dose 40 mg/kg; procedure, shortened: as §3
# Mus musculus [24] = experiment: Number of mice falling from an inverted wire mesh during a 1-min test period 20 min after ip administration at given dose in ataxia (inverted screen test) at 100 mg/kg; - denotes 'no animals fell'; format: functional, organism-based; set-up: dose 100 mg/kg; procedure, shortened: as §3
# Mus musculus [25] = experiment: Number of mice falling from an inverted wire mesh during a 1-min test period 20 min after ip administration at given dose in ataxia (inverted screen test) at 20 mg/kg; - denotes 'no animals fell'; format: functional, organism-based; set-up: dose 20 mg/kg; procedure, shortened: as §3
# Mus musculus [26] = experiment: Increase in spontaneous locomotion activity after intraperitoneal administration in mice at 10 mg/kg; no change; format: functional, organism-based; set-up: dose 10 mg/kg; procedure, shortened: as §4
# Mus musculus [27] = experiment: Increase in spontaneous locomotion activity after intraperitoneal administration in mice; 40 mg/kg; format: functional; procedure, shortened: as §4
# Mus musculus [28] = experiment: Increase in spontaneous locomotion activity after intraperitoneal administration in mice; at 100 mg/kg; format: functional; procedure, shortened: as §4
# Mus musculus [29] = experiment: Number of mice falling from an inverted wire mesh during a 1-min test period 20 min after ip administration at given dose in ataxia (inverted screen test) at 10 mg/kg; - denotes 'no animals fell'; format: functional, organism-based; set-up: dose 10 mg/kg; procedure, shortened: as §3
# Mus musculus [30] = experiment: Increase in spontaneous locomotion activity after intraperitoneal administration in mice at 20 mg/kg; format: functional; procedure, shortened: as §4
# Mus musculus [31] = experiment: Number of mice falling from an inverted wire mesh during a 1-min test period 20 min after ip administration at a dose of 100 mg/Kg in ataxia (inverted screen test); 2/9; format: functional; procedure, shortened: as §3
# Mus musculus [32] = experiment: Number of mice falling from an inverted wire mesh during a 1-min test period 20 min after ip administration at a dose of 30 mg/Kg in ataxia (inverted screen test); - denotes 'no animals fell'; format: functional, organism-based; procedure, shortened: as §3
# Mus musculus [33] = experiment: Dose at which mouse exhibited ataxia using the inverted screen procedure at 30 min post administration.; format: functional; procedure, shortened: as §2
# Mus musculus [34] = experiment: Dose required to protect Mice against tonic extension produced by maximal electroshock (MES) at 30 min post administration.; format: functional; settings: 0.5 h, read-out: MED; procedure, shortened: as §1
# Mus musculus [35] = experiment: Number of mice falling from an inverted wire mesh during a 1-min test period 20 min after ip administration at a dose of 100 mg/Kg in ataxia (inverted screen test); 3/9; format: functional; procedure, shortened: as §3
structure (smiles),measurement,setting,value
[O-][n+]1ccc(Cl)c(Oc2ccccc2)c1,minimal effective dose,Mus musculus [1],> 300 mg/kg
same,MAD,Mus musculus [2],300 mg/kg
N#Cc1cc[n+]([O-])cc1Oc1ccccc1,minimal effective dose,Mus musculus [1],300 mg/kg
same,MAD,Mus musculus [2],300 mg/kg
COc1ccc(Oc2c[n+]([O-])ccc2C)cc1,minimal effective dose,Mus musculus [1],300 mg/kg
same,MAD,Mus musculus [2],300 mg/kg
[O-][n+]1cccc(Oc2ccccc2)c1,minimal effective dose,Mus musculus [1],100 mg/kg
same,Activity,Mus musculus [3],Not toxic
same,Change,Mus musculus [4],45%
same,MAD,Mus musculus [2],300 mg/kg
same,Activity,Mus musculus [5],1
same,Change,Mus musculus [6],19%
same,Change,Mus musculus [7],122%
same,Activity,Mus musculus [8],Not toxic
CC(C)(C)c1cc[n+]([O-])cc1Oc1ccccc1,minimal effective dose,Mus musculus [1],30 mg/kg
same,MAD,Mus musculus [2],100 mg/kg
O=Cc1cc[n+]([O-])cc1Oc1ccccc1,minimal effective dose,Mus musculus [1],300 mg/kg
same,MAD,Mus musculus [2],>300 mg/kg
CC(C)c1cc[n+]([O-])cc1Oc1ccccc1,minimal effective dose,Mus musculus [1],30 mg/kg
same,MAD,Mus musculus [2],100 mg/kg
Cc1cc[n+]([O-])cc1Oc1ccccc1,ED50,Rattus norvegicus [9],75 mg/kg
same,minimal effective dose,Mus musculus [1],30 mg/kg
same,Change,Mus musculus [10],12%
same,Activity,Mus musculus [11],6
same,Change,Mus musculus [12],92%
same,Activity,Mus musculus [13],Not toxic
same,Change,Mus musculus [14],75%
same,MAD,Mus musculus [2],100 mg/kg
same,Activity,Mus musculus [15],1
same,ED50,Mus musculus [16],23 mg/kg
same,Change,Mus musculus [6],55%
same,ED50,Rattus norvegicus [17],11 mg/kg
same,Activity,Mus musculus [18],1
same,ED50,Mus musculus [19],300 mg/kg
same,ED50,Mus musculus [20],76 mg/kg
same,Change,Mus musculus [21],63%
same,ED50,Mus musculus [22],85 mg/kg
O=c1c2ccccc2oc2c[n+]([O-])ccc12,minimal effective dose,Mus musculus [1],> 300 mg/kg
same,MAD,Mus musculus [2],300 mg/kg
CCc1cc[n+]([O-])cc1Oc1ccccc1,minimal effective dose,Mus musculus [1],30 mg/kg
same,MAD,Mus musculus [2],100 mg/kg
Cc1cc[n+]([O-])cc1Oc1ccc(Cl)cc1,minimal effective dose,Mus musculus [1],100 mg/kg
same,MAD,Mus musculus [2],100 mg/kg
[O-][n+]1ccc(CO)c(Oc2ccccc2)c1,minimal effective dose,Mus musculus [1],300 mg/kg
same,MAD,Mus musculus [2],30 mg/kg
O=S(=O)(O)O.c1ccc(Oc2cccnc2)cc1,minimal effective dose,Mus musculus [1],100 mg/kg
same,Activity,Mus musculus [23],Not toxic
same,MAD,Mus musculus [2],300 mg/kg
same,Activity,Mus musculus [24],Not toxic
same,Activity,Mus musculus [25],Not toxic
same,Activity,Mus musculus [26],inactive
same,Change,Mus musculus [27],53%
same,Change,Mus musculus [28],15%
same,Activity,Mus musculus [29],Not toxic
same,Change,Mus musculus [30],28%
Cc1ccc(Oc2c[n+]([O-])ccc2C)cc1,minimal effective dose,Mus musculus [1],300 mg/kg
same,MAD,Mus musculus [2],300 mg/kg
OCc1ccncc1Oc1ccccc1,minimal effective dose,Mus musculus [1],300 mg/kg
same,MAD,Mus musculus [2],300 mg/kg
Cc1c(Oc2ccccc2)ccc[n+]1[O-],minimal effective dose,Mus musculus [1],300 mg/kg
same,Activity,Mus musculus [13],Not toxic
same,Change,Mus musculus [4],25%
same,Activity,Mus musculus [31],2
same,MAD,Mus musculus [2],300 mg/kg
same,Change,Mus musculus [6],48%
same,Change,Mus musculus [7],184%
same,Activity,Mus musculus [32],Not toxic
O=C(O)c1cc[n+]([O-])cc1Oc1ccccc1,minimal effective dose,Mus musculus [1],> 300 mg/kg
same,MAD,Mus musculus [2],>300 mg/kg
Cc1cc(Oc2ccccc2)c[n+]([O-])c1,minimal effective dose,Mus musculus [1],100 mg/kg
same,Activity,Mus musculus [3],Not toxic
same,Activity,Mus musculus [13],Not toxic
same,Change,Mus musculus [4],186%
same,MAD,Mus musculus [2],300 mg/kg
same,Change,Mus musculus [6],87%
same,Change,Mus musculus [7],228%
same,Activity,Mus musculus [32],Not toxic
c1ccc2c(c1)Cc1ccncc1O2,minimal effective dose,Mus musculus [1],100 mg/kg
same,MAD,Mus musculus [2],300 mg/kg
[O-][n+]1ccc(C2CCCCC2)c(Oc2ccccc2)c1,minimal effective dose,Mus musculus [1],> 300 mg/kg
same,MAD,Mus musculus [2],300 mg/kg
Cc1ccc(Oc2ccccc2)c[n+]1[O-],Activity,Mus musculus [13],Not toxic
same,Change,Mus musculus [4],96%
same,MAD,Mus musculus [33],300 mg/kg
same,minimal effective dose,Mus musculus [34],100 mg/kg
same,Change,Mus musculus [6],32%
same,Activity,Mus musculus [35],3
same,Change,Mus musculus [7],134%
same,Activity,Mus musculus [32],Not toxic
